Test results from ChEMBL document CHEMBL1124649, “Platelet activating factor antagonists: synthesis and structure-activity studies of novel PAF analogues modified in the phosphorylcholine moiety” (J Med Chem, 1989).

Legend:
Type in all cases: functional
Rattus norvegicus [1] = assay: Compound was evaluated for the percent inhibition of the platelet activating factor (PAF) hypotension, after 5 min of intravenous injection of 0.1 mg/kg in rat
Rattus norvegicus [2] = assay: Compound was evaluated for the percent inhibition of the platelet activating factor (PAF) hypotension, after 60 min of intravenous injection of 0.1 mg/kg in rat; conditions: 1 h
Rattus norvegicus [3] = assay: Compound was evaluated for the percent inhibition of the platelet activating factor (PAF) hypotension, after 120 min of intravenous injection of 0.1 mg/kg in rat; conditions: 2 h
Rattus norvegicus [4] = assay: Compound was evaluated for the percent inhibition of the platelet activating factor (PAF) hypotension, after 120 min of intravenous injection of 1 mg/kg in rat; conditions: 2 h
Rattus norvegicus [5] = assay: Compound was evaluated for the percent inhibition of the platelet activating factor (PAF) hypotension, after 60 min of intravenous injection of 1 mg/kg in rat; conditions: 1 h
Rattus norvegicus [6] = assay: Compound was evaluated for the percent inhibition of the platelet activating factor (PAF) hypotension, after 5 min of intravenous injection of 1 mg/kg in rat
Mus musculus [7] = assay: Time course of protecting effect on PAF-induced death in mice, at the dose of 1 mg/kg after 24 hr
Outline: (§1)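 Conscious male ICR-Jcl mice, 5-7 weeks old. Drug dissolved in saline (0.1 mL/10 g) given into the tail vein 8 or 24 h before PAF (50 μg/kg, iv); saline-only controls. Death defined as cessation of respiration. Survival rate recorded 60 min after PAF. 16 mice per compound, 142 controls; χ2 test versus control.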

Mus musculus [8] = assay: Time course of protecting effect on PAF-induced death in mice, at the dose of 1 mg/kg after 8 hr; outline: as §1

SMILES	inhibition in vivo at 0.1 mg/kg (Rattus norvegicus [1])	inhibition in vivo at 0.1 mg/kg (Rattus norvegicus [2])	inhibition in vivo at 0.1 mg/kg (Rattus norvegicus [3])	inhibition in vivo at 1 mg/kg (Rattus norvegicus [4])	inhibition in vivo at 1 mg/kg (Rattus norvegicus [5])	inhibition in vivo at 1 mg/kg (Rattus norvegicus [6])	survival at 1 mg/kg (Mus musculus [7])	survival at 1 mg/kg (Mus musculus [8])
CCCCCCCCCCCCCCCCCCNC(=O)OCC(COC(=O)N(Cc1scc[n+]1CC)C(C)=O)OC (stereo not given)	100%	3%	0%					
CCCCCCCCCCCCCCCCCCNC(=O)OCC(COC(=O)N(Cc1csc[n+]1C)C(C)=O)OC (stereo not given)				4%	29%	92%		
CCCCCCCCCCCCCCCCCCNC(=O)OCC(COC(=O)N(Cc1cccc[n+]1C)C(C)=O)OC (stereo not given)				33%	39%	82%		
CCCCCCCCCCCCCCCCCCNC(=O)OC[C@@H](COC(=O)N(Cc1cccc[n+]1CC)C(C)=O)OC	100%	54%	17%					
CCCCCCCCCCCCCCCCCCNC(=O)OC[C@H](COC(=O)N(Cc1cccc[n+]1CC)C(C)=O)OC	100%	36%	20%					
CCCCCCCCCCCCCCCCCCNC(=O)OCC(COC(=O)N(Cc1cccc[n+]1CCCC)C(C)=O)OC (stereo not given)					0%	100%		
CCCCCCCCCCCCCCCCCCNC(=O)OCC(COC(=O)N(Cc1scc[n+]1C)C(C)=O)OC (stereo not given)	43%	6%	0%	30%	100%	100%		
CCCCCCCCCCCCCCCCCCNC(=O)OCC(COC(=O)N(Cc1csc[n+]1CC)C(C)=O)OC (stereo not given)	100%	40%	14%				25%	75%
CCCCCCCCCCCCCCCCCCNC(=O)OCC(COC(=O)N(Cc1cccc[n+]1CC)C(C)=O)OC (stereo not given) [CV-6209]	100%	55%	34%				69%	100%
CCCCCCCCCCCCCCCCCCNC(=O)OCC(COC(=O)N(Cc1cccc[n+]1CCC)C(C)=O)OC (stereo not given)	45%	0%						
